Experimental data reported in ChEMBL document CHEMBL1142492 (J Med Chem, 2008).

What was measured:
[1] = target: Tyrosine-protein kinase SYK (Homo sapiens) (UniProt P43405); assay: Inhibition of SYK at 3 uM
[2] = target: Serine/threonine-protein kinase 35 (Homo sapiens) (UniProt Q8TDR2); assay: Inhibition of STK35 at 3 uM
[3] = target: Histamine H1 receptor (Homo sapiens) (UniProt P35367); assay: Inhibition of human histamine H1 receptor at 3 uM
[4] = target: Mitogen-activated protein kinase 12 (Homo sapiens) (UniProt P53778); assay: Inhibition of p38-gamma at 3 uM
Chain of Mitogen-activated protein kinase 12 (Homo sapiens) (P53778 whole entry): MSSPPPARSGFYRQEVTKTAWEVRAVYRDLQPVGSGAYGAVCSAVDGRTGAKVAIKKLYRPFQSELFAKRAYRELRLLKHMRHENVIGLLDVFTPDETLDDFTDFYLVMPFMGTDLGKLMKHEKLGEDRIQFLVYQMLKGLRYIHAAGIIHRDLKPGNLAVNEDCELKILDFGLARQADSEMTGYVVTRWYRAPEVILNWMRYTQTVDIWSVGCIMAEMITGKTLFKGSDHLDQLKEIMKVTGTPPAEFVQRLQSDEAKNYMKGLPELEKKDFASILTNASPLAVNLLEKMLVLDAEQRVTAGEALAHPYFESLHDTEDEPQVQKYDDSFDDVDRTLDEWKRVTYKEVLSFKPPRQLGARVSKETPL

[5] = target: cAMP-dependent protein kinase catalytic subunit alpha (Homo sapiens) (UniProt P17612); assay: Inhibition of PKAC-alpha at 3 uM
Rattus norvegicus [6] = species on record: Rattus norvegicus; details: 3 uM
[7] = target: Serine/threonine-protein kinase MARK2 (Homo sapiens) (UniProt Q7KZI7); assay: Inhibition of MARK2 at 3 uM
Sus scrofa = species on record: Sus scrofa; details: 25 uM
[8] = target: Calcium/calmodulin-dependent protein kinase type 1 (Homo sapiens) (UniProt Q14012); assay: Inhibition of CAMK1 at 3 uM
[9] = target: Calcium/calmodulin-dependent protein kinase type II subunit beta (Homo sapiens) (UniProt Q13554); assay: Inhibition of CAMK2B at 3 uM
[10] = target: Proto-oncogene tyrosine-protein kinase Src (Homo sapiens) (UniProt P12931); assay: Inhibition of SRC at 3 uM
Chain of Proto-oncogene tyrosine-protein kinase Src (Homo sapiens) (P12931 2-536 limits assumed): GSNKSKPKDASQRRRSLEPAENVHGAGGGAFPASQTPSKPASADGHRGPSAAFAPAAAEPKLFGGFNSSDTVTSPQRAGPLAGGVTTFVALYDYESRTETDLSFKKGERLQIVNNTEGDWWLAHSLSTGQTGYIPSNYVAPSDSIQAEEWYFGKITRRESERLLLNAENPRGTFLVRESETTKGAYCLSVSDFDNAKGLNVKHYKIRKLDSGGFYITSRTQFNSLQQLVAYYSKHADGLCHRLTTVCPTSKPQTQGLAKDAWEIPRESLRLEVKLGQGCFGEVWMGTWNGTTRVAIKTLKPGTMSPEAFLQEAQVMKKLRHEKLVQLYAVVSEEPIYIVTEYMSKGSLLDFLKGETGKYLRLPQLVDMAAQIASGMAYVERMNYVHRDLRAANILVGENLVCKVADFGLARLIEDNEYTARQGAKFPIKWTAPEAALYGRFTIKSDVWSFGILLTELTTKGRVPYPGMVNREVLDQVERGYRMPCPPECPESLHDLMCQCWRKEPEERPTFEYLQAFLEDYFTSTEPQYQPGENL

[11] = target: Glycogen synthase kinase-3 alpha (Homo sapiens) (UniProt P49840); assay: Inhibition of GSK3A at 3 uM
[12] = target: Dual specificity mitogen-activated protein kinase kinase 6 (Homo sapiens) (UniProt P52564); assay: Inhibition of MEK6 at 3 uM
[13] = target: Tyrosine-protein kinase Lyn (Homo sapiens) (UniProt P07948); assay: Inhibition of LYN at 3 uM
[14] = target: Rho-associated protein kinase 2 (Homo sapiens, UniProt O75116); assay: Inhibition of ROCK2 at 3 uM
Rattus norvegicus [15] = species on record: Rattus norvegicus; details: 3 uM; remark: listed apart in the source
[16] = target: AP2-associated protein kinase 1 (Homo sapiens) (UniProt Q2M2I8); assay: Inhibition of AAK1 at 3 uM
[17] = target: Cyclin-dependent kinase 2 (Homo sapiens) (UniProt P24941); assay: Inhibition of CDK2 at 3 uM
Rattus norvegicus [18] = species on record: Rattus norvegicus; details: 3 uM; remark: listed apart in the source
Homo sapiens = species on record: Homo sapiens; details: 3 uM
[19] = target: Serine/threonine-protein kinase Nek2 (Homo sapiens) (UniProt P51955); assay: Inhibition of NEK2 at 3 uM
[20] = target: Inhibitor of nuclear factor kappa-B kinase subunit epsilon (Homo sapiens) (UniProt Q14164); assay: Inhibition of IKK-epsilon at 3 uM
[21] = target: Mitogen-activated protein kinase kinase kinase 5 (Homo sapiens) (UniProt Q99683); assay: Inhibition of MAP3K5 at 3 uM
[22] = target: Serine/threonine-protein kinase 36 (Homo sapiens) (UniProt Q9NRP7); assay: Inhibition of STK36 at 3 uM
[23] = target: Platelet-derived growth factor receptor alpha (Homo sapiens) (UniProt P16234); assay: Inhibition of PDGFRA at 3 uM
CYP2D6 = CYP2D6 (Homo sapiens, UniProt P10635); assay: Inhibition of human CYP2D6 at 10 uM; type: ADME
[24] = target: Insulin receptor (Homo sapiens) (UniProt P06213); assay: Inhibition of INSR at 3 uM
Chain of Insulin receptor (Homo sapiens) (P06213 28-758 limits assumed): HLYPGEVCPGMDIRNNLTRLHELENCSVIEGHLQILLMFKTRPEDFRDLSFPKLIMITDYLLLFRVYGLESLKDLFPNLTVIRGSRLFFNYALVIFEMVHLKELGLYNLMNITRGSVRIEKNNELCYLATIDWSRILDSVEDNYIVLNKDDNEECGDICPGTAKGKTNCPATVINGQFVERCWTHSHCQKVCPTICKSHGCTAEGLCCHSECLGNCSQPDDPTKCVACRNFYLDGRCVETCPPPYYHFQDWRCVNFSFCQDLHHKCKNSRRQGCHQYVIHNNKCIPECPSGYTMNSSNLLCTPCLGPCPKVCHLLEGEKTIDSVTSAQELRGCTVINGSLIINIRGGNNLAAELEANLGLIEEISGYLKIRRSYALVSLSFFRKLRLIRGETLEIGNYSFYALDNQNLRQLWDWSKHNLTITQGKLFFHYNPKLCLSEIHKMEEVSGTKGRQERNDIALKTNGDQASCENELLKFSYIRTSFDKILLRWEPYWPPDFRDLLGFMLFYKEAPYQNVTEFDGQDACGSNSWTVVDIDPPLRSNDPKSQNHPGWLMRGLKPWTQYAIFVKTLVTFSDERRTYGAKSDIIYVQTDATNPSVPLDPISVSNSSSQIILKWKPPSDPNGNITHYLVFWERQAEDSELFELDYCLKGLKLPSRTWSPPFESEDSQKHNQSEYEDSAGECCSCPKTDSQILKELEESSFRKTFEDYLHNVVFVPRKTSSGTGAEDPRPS
Chain of Insulin receptor (Homo sapiens) (P06213 763-1382 limits assumed): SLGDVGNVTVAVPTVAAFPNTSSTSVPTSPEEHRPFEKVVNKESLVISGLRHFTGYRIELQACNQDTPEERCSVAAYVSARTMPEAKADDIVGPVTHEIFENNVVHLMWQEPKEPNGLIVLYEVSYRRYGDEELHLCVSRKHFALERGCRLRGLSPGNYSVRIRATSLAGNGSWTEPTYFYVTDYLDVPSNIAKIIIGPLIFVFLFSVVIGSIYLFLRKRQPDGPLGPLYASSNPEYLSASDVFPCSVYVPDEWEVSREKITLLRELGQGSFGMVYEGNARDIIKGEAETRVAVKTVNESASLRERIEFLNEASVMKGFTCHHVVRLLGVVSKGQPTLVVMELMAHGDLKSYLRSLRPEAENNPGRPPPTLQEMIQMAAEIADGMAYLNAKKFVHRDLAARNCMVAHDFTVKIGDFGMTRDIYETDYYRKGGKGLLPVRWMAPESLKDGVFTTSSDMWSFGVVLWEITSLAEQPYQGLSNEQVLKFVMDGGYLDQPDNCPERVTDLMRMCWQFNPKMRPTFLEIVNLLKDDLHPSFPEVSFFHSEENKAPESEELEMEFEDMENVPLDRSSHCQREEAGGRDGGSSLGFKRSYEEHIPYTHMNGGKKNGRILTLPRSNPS

[25] = target: 5'-AMP-activated protein kinase catalytic subunit alpha-1 (Homo sapiens) (UniProt Q13131); assay: Inhibition of AMPKalpha1 at 3 uM
[26] = test system: Tyrosine-protein kinase ABL1 (Homo sapiens), P00519 [Y253F]; assay: Inhibition of ABL1 Y253F mutant at 3 uM
[27] = target: Serine/threonine-protein kinase RIO3 (Homo sapiens) (UniProt O14730); assay: Inhibition of RIOK3 at 3 uM
[28] = target: Dual specificity protein kinase CLK4 (Homo sapiens) (UniProt Q9HAZ1); assay: Inhibition of CLK4 at 3 uM
[29] = target: Mitogen-activated protein kinase kinase kinase kinase 5 (Homo sapiens) (UniProt Q9Y4K4); assay: Inhibition of MAP4K5 at 3 uM
[30] = target: Phosphatidylinositol 4,5-bisphosphate 3-kinase catalytic subunit delta isoform (Homo sapiens) (UniProt O00329); assay: Inhibition of PIK3CD at 3 uM
[31] = target: Tyrosine-protein kinase ITK/TSK (Homo sapiens) (UniProt Q08881); assay: Inhibition of ITK at 3 uM
[32] = target: Mitogen-activated protein kinase kinase kinase kinase 2 (Homo sapiens) (UniProt Q12851); assay: Inhibition of MAP4K2 at 3 uM
[33] = target: Serine/threonine-protein kinase SIK2 (Homo sapiens) (UniProt Q9H0K1); assay: Inhibition of SNF1LK2 at 3 uM
Chain of Serine/threonine-protein kinase SIK2 (Homo sapiens) (Q9H0K1 whole entry, looked up): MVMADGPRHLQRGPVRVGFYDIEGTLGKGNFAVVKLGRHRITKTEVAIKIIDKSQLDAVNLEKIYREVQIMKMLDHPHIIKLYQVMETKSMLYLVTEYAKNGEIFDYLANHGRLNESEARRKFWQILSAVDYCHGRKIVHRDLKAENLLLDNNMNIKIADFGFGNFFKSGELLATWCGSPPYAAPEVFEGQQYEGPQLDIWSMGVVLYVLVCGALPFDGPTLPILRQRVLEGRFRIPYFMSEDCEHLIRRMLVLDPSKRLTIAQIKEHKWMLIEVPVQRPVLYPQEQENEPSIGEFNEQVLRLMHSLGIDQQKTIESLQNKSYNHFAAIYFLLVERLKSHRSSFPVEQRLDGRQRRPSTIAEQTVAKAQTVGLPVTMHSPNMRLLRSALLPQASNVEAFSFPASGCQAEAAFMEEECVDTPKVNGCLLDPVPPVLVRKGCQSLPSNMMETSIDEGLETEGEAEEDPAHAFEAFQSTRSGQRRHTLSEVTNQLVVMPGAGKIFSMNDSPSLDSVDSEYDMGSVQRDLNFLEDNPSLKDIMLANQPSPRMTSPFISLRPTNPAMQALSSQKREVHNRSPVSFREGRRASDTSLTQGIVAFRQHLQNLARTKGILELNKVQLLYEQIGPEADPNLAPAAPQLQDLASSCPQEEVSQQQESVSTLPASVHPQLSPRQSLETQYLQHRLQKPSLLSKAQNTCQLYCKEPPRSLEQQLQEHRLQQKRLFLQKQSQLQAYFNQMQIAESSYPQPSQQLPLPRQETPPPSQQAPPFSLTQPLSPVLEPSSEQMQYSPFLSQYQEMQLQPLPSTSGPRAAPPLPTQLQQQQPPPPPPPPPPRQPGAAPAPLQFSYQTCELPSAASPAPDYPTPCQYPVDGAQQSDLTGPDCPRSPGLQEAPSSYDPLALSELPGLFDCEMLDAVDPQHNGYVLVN

[34] = test system: Epidermal growth factor receptor (Homo sapiens), P00533 [L861Q]; assay: Inhibition of EGFR L861Q mutant at 3 uM; type: protein assay
Procedure, shortened: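 Single-concentration kinase panel scoring: each value is the percentage of enzyme activity remaining relative to a DMSO-only control. An activity statistically indistinct from DMSO control was scored "no hit".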

[35] = target: Leukocyte tyrosine kinase receptor (Homo sapiens) (UniProt P29376); assay: Inhibition of LTK at 3 uM
Chain of Leukocyte tyrosine kinase receptor (Homo sapiens) (P29376 whole entry): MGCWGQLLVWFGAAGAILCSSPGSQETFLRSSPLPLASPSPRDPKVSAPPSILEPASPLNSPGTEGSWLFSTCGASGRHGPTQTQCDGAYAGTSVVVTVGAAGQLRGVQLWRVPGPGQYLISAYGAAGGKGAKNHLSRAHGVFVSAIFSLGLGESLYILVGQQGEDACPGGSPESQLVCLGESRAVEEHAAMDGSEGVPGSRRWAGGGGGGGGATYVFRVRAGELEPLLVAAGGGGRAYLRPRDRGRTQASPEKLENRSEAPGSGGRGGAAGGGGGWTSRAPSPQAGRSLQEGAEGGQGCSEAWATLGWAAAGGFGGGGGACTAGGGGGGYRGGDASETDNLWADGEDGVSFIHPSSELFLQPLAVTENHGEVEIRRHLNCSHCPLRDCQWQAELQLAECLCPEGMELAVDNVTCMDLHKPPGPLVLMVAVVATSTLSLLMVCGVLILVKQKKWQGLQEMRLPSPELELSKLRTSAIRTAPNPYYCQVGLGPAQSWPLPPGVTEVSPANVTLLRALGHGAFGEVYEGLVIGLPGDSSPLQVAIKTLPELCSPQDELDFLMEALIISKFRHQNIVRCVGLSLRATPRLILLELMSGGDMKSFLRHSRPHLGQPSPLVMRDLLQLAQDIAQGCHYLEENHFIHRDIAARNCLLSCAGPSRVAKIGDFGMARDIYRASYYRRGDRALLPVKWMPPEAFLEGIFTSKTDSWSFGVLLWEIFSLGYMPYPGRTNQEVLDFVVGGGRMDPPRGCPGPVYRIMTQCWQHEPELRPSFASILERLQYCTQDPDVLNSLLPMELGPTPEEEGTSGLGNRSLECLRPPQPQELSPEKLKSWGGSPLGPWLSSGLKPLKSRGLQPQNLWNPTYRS

[36] = test system: Tyrosine-protein kinase ABL1 (Homo sapiens), P00519 [T315I]; assay: Inhibition of ABL1 T315I mutant at 3 uM
[37] = target: Mitogen-activated protein kinase kinase kinase 7 (TAK1) (Homo sapiens) (UniProt O43318); assay: Inhibition of TAK1 at 3 uM
[38] = target: SRSF protein kinase 2 (Homo sapiens) (UniProt P78362); assay: Inhibition of SRPK2 at 3 uM
[39] = target: cAMP-dependent protein kinase catalytic subunit beta (Homo sapiens) (UniProt P22694); assay: Inhibition of PKAC-beta at 3 uM
[40] = target: Testis-specific serine/threonine-protein kinase 1 (Homo sapiens) (UniProt Q9BXA7); assay: Inhibition of TSSK1 at 3 uM
Chain of Testis-specific serine/threonine-protein kinase 1 (Homo sapiens) (Q9BXA7 whole entry): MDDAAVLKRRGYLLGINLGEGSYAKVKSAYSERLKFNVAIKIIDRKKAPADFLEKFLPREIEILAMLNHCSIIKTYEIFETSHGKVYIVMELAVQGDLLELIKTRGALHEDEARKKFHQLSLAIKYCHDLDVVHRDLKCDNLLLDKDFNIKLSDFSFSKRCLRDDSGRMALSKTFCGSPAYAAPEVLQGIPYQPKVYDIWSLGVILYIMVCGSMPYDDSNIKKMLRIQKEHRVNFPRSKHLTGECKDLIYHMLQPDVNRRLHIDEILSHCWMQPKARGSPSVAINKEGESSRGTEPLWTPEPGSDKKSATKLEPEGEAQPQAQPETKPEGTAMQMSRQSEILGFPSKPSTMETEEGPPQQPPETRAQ

[41] = target: Serine/threonine-protein kinase MRCK beta (Homo sapiens) (UniProt Q9Y5S2); assay: Inhibition of MRCKB at 3 uM
[42] = target: Serine/threonine-protein kinase 17B (Homo sapiens) (UniProt O94768); assay: Inhibition of DRAK2 at 3 uM
[43] = target: Dual specificity mitogen-activated protein kinase kinase 3 (Homo sapiens) (UniProt P46734); assay: Inhibition of MEK3 at 3 uM
[44] = target: Serine/threonine-protein kinase ULK1 (Homo sapiens) (UniProt O75385); assay: Inhibition of ULK1 at 3 uM

Chain of Serine/threonine-protein kinase 35 (Homo sapiens) (Q8TDR2 whole entry): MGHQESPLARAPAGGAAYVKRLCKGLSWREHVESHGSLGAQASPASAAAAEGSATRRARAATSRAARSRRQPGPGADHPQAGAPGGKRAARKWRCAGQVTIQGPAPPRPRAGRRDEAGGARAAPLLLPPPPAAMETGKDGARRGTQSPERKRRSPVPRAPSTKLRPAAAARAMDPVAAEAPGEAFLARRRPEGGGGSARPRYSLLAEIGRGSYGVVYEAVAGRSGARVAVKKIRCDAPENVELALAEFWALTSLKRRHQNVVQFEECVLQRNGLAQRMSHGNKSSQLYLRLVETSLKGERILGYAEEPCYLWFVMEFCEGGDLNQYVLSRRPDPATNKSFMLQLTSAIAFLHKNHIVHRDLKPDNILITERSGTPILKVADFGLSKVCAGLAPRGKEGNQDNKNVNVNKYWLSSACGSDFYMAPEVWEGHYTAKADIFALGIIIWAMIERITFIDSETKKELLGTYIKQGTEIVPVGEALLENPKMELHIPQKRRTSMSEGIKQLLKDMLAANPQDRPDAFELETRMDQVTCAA

CN(C)CCOc1cc(-c2cn[nH]c2)ccc1NC(=O)C1COc2ccccc2O1 (configuration not stated) [SR-3677] was tested, and the inhibition [1] was under 10%, the inhibition [2] was under 10% and the inhibition [3] was 7%. For the same compound, the inhibition [4] was under 10%, the inhibition [5] was under 10% and the inhibition (Rattus norvegicus [6]) was -6%. For the same compound, the inhibition [7] was under 10%, the inhibition (Sus scrofa) was 90% and the inhibition [8] was under 10%. It also gave an inhibition [9] of under 10%, an inhibition [10] of under 10% and an inhibition [11] of under 10%. For the same compound, the inhibition [12] was under 10%, the inhibition [13] was under 10% and the inhibition [14] was 99.6%. It also gave an inhibition (Rattus norvegicus [15]) of 22%, an inhibition [16] of under 10% and an inhibition [17] of under 10%. For the same compound, the inhibition (Rattus norvegicus [18]) was 24%, the inhibition (Homo sapiens) was 4% and the inhibition [19] was under 10%. The inhibition [20] was under 10%, the inhibition [21] was under 10% and the inhibition [22] was under 10%. The inhibition [23] was under 10%, the inhibition at 10 µM (CYP2D6) was 75% and the inhibition [24] was under 10%. For the same compound, the inhibition [25] was under 10%, the inhibition [26] was under 10% and the inhibition [27] was under 10%. The inhibition [28] was 90%, the inhibition [29] was under 10% and the inhibition [30] was under 10%. For the same compound, the inhibition [31] was under 10%, the inhibition [32] was under 10% and the inhibition [33] was under 10%. For the same compound, the inhibition [34] was under 10%, the inhibition [35] was under 10% and the inhibition [36] was under 10%. For the same compound, the inhibition [37] was under 10%, the inhibition [38] was under 10% and the inhibition [39] was under 10%. The inhibition [40] was under 10%, the inhibition [41] was under 10% and the inhibition [42] was under 10%. For the same compound, the inhibition [43] was under 10% and the inhibition [44] was under 10%.
